Reference: ChEMBL document CHEMBL3804768, “Structure-Activity Relationship Studies of Mitogen Activated Protein Kinase Interacting Kinase (MNK) 1 and 2 and BCR-ABL1 Inhibitors Targeting Chronic Myeloid Leukemic Cells” (J Med Chem, 2016)
≈ marks a conversion by molar mass, not a printed value. Calls of active or inactive are those of the source. The rule behind the calls is not given here.

Tests used:
Bcr/Abl fusion protein = Bcr/Abl fusion protein (Homo sapiens, UniProt P00519); experiment: Inhibition of BCR fused full length human recombinant N-terminal His-tagged ABL (2 to 1130 residues) expressed in baculovirus expression system using FL-peptide 2 substrate preincubated for 10 mins followed by substrate addition measured after 60 mins by mobility shift assay
K562 [1] = experiment: Antiproliferative activity against human K562 cells over expressing eIF4E after 48 hrs by Cell-Titer-Glo luminescent cell viability assay; format: functional; conditions: K562, 48 h
Procedure, shortened: (§1)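 Cells seeded at 5000 per well in growth medium, exposed to serial doses from 0.003 μM to 50 μM for 48 h at 37 °C, 5% CO2. Viability was read by CellTiter-Glo luminescence and GI50 taken from the dose-response curve. Dose response was run in triplicate and the curve repeated twice. K562 eIF4E-overexpressing cells were cultured in RPMI with 10% FBS.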

[2] = Antiproliferative activity against human BV173 cells after 48 hrs by Cell-Titer-Glo luminescent cell viability assay; format: functional; conditions: BV-173, 48 h; procedure, shortened: as §1
[3] = Antiproliferative activity against human EM2 cells after 48 hrs by Cell-Titer-Glo luminescent cell viability assay; format: functional; conditions: EM-2, 48 h; procedure, shortened: as §1
[4] = target: Tyrosine-protein kinase ABL1 (Homo sapiens) (UniProt P00519); experiment: Inhibition of ABL1 in human K562 cells over expressing eIF4E assessed as reduction in phosphorylation of Crkl at Tyr207 after 24 hrs by Western blot analysis; format: cell-based
Procedure, shortened: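 K562 eIF4E-overexpressing cells were treated at 100, 500 and 1000 nM for 24 h and lysed in RIPA buffer with SDS and protease/phosphatase inhibitors. Equal protein was resolved on 4-12% Bis-Tris gels and blotted to PVDF, with blocking in 5% BSA/PBST. The blot was probed overnight at 4 °C with a Bcr/Abl activity antibody cocktail for Crkl and phospho-Crkl Tyr207, and detected by ECL chemiluminescence.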

[5] = target: T1, Receptor-type tyrosine-protein kinase FLT3 (Homo sapiens, UniProt P36888); experiment: Inhibition of human recombinant FLT3 expressed in sf21 cells using Poly(Glu:Tyr) as substrate in presence of [gamma32P]ATP
T1 sequence (P36888 whole entry): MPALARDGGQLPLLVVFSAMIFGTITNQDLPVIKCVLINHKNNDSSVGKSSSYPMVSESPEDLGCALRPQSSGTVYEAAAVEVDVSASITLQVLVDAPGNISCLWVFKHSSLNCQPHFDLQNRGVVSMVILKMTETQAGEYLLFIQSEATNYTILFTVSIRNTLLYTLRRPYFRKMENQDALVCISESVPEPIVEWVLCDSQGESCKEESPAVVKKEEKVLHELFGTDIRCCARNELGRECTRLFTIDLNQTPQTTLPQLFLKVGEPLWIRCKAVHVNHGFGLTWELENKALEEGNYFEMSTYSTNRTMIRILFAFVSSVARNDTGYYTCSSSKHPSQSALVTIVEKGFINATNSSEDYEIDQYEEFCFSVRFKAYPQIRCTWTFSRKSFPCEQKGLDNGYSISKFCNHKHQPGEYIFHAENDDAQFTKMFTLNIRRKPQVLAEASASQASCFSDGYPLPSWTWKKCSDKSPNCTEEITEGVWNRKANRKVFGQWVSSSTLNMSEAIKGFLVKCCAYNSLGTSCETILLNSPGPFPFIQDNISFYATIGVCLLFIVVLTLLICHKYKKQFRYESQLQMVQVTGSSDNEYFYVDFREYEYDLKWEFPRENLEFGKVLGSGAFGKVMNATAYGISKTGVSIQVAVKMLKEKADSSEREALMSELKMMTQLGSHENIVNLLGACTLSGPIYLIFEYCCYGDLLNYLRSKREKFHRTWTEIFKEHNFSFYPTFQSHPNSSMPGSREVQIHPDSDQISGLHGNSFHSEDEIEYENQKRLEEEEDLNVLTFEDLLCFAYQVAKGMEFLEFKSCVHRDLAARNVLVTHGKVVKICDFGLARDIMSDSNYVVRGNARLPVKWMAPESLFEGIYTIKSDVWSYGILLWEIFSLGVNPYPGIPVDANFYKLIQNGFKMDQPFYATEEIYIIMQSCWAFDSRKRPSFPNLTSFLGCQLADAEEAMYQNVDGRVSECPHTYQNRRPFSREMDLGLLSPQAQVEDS

[6] = target: Fibroblast growth factor receptor 2 (Homo sapiens, UniProt P21802); experiment: Inhibition of human recombinant FGFR2 expressed in sf21 cells using Poly(Glu:Tyr) as substrate in presence of [gamma32P]ATP
[7] = target: Platelet-derived growth factor receptor alpha (Homo sapiens, UniProt P16234); experiment: Inhibition of human recombinant PDGFRalpha expressed in sf21 cells using Poly(Glu:Tyr) as substrate in presence of [gamma32P]ATP
[8] = Thermodynamic solubility in pH 7 pION buffer at 500 uM incubated for 18 hrs by UV-spectrophotometry; format: physicochemical; conditions: read-out: Therm_solubility
[9] = Thermodynamic solubility in pH 4 pION buffer at 500 uM incubated for 18 hrs by UV-spectrophotometry; format: physicochemical; conditions: read-out: Therm_solubility
Cytochrome P450 2D6 = Cytochrome P450 2D6 (Homo sapiens, UniProt P10635); experiment: Inhibition of CYP2D6 (unknown origin); format: ADME
K562 [10] = experiment: Antitumor activity against human K562 cells over expressing eIF4E xenografted in po dosed NOD-SCID mouse assessed as tumor growth inhibition administered qd through oral gavage for 14 days; format: functional, organism-based
Procedure, shortened: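 Female SCID mice, 7-10 weeks old, received 1 x 10^7 K562 eIF4E-overexpressing cells subcutaneously. At tumor volumes of 75-245 mm³ (w²×l/2) mice were randomized and gavaged once daily for 14 days at 10 mL/kg.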

[11] = AUC in CD1 mouse at 50 mg/kg, po; format: ADME, organism-based; conditions: in vivo
Mus musculus = experiment: In vivo inhibition of MNK1/MNK2 in NOD-SCID mouse tumor xenografted with human K562 cells over expressing eIF4E assessed as inhibition of eIF4E phosphorylation at Ser209 at 50 mg/kg, po qd adminstered through oral gavage measured 4 hrs post dose by AlphaScreen SureFire assay; format: functional, organism-based
Procedure, shortened: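 Tumors were excised after the final day-14 oral dose (50 mg/kg) and flash frozen, then homogenized in SureFire lysis buffer with protease and phosphatase inhibitors. Lysate protein was normalized to 0.5 mg/mL by A280. Phospho-eIF4E Ser209 was read by AlphaScreen SureFire with 2 h acceptor and 2 h donor incubations at room temperature. Inhibition was calculated against the 0 h control signal.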

[12] = target: Proto-oncogene tyrosine-protein kinase receptor Ret (Homo sapiens, UniProt P07949); experiment: Inhibition of human recombinant RET expressed in sf21 cells at 1 uM using Poly(Glu:Tyr) as substrate in presence of [gamma32P]ATP
[13] = target: Mast/stem cell growth factor receptor Kit (Homo sapiens, UniProt P10721); experiment: Inhibition of human recombinant c-KIT expressed in insect cells at 1 uM using Poly(Glu:Tyr) as substrate in presence of [gamma32P]ATP
Sequence of Mast/stem cell growth factor receptor Kit (P10721 whole entry): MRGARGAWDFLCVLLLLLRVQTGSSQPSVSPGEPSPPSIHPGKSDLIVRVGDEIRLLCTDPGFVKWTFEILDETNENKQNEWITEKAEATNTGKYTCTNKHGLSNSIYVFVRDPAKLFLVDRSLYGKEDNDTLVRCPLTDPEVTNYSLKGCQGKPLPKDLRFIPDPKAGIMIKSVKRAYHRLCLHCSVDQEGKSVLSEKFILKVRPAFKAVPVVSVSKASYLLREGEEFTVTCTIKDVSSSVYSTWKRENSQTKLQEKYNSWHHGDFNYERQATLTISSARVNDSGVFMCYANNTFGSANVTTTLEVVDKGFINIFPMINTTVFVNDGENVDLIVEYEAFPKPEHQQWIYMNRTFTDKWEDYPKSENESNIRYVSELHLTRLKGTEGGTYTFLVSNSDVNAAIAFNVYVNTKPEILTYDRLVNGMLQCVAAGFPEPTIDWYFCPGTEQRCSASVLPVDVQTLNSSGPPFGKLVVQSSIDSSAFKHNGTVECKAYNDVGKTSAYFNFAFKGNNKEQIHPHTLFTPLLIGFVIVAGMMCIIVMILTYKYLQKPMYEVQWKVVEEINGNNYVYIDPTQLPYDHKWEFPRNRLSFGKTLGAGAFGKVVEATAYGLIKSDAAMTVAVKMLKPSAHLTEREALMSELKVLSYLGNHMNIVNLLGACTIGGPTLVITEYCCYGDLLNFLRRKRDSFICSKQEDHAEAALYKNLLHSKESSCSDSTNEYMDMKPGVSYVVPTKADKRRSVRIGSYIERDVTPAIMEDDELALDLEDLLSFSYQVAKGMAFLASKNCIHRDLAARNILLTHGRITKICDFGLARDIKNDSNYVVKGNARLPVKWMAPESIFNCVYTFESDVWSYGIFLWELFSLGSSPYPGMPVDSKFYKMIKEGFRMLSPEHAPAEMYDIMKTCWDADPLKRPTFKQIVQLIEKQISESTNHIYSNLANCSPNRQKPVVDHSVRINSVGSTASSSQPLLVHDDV

Sequence of Platelet-derived growth factor receptor alpha (P16234 whole entry): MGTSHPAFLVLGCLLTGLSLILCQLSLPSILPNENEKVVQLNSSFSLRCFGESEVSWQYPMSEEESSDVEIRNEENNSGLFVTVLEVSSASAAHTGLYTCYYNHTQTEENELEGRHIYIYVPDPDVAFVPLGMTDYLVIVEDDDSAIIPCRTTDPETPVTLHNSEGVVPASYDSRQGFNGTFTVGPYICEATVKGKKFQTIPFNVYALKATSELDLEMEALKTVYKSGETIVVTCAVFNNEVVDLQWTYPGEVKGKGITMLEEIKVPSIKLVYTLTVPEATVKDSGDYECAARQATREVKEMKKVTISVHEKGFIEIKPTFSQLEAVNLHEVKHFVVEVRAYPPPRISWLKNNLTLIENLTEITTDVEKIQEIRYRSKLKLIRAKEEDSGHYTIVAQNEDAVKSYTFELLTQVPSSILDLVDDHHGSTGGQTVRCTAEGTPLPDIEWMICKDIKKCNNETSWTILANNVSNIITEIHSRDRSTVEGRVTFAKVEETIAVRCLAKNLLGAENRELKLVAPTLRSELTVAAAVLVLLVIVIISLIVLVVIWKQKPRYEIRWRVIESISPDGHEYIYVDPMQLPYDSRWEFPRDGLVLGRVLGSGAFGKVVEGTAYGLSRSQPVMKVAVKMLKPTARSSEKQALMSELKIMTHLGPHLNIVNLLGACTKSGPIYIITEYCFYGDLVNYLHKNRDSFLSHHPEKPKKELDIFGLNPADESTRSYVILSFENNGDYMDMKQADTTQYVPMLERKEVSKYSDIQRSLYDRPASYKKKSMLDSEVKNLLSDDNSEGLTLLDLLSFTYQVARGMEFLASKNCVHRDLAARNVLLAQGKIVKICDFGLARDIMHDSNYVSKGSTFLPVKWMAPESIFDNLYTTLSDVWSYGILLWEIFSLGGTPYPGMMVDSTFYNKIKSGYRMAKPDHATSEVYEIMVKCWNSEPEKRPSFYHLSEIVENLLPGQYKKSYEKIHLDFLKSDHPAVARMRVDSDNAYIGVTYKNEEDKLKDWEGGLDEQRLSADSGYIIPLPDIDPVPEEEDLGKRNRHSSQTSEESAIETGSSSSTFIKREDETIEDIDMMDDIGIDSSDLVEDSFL
Sequence of Cytochrome P450 2D6 (P10635 whole entry): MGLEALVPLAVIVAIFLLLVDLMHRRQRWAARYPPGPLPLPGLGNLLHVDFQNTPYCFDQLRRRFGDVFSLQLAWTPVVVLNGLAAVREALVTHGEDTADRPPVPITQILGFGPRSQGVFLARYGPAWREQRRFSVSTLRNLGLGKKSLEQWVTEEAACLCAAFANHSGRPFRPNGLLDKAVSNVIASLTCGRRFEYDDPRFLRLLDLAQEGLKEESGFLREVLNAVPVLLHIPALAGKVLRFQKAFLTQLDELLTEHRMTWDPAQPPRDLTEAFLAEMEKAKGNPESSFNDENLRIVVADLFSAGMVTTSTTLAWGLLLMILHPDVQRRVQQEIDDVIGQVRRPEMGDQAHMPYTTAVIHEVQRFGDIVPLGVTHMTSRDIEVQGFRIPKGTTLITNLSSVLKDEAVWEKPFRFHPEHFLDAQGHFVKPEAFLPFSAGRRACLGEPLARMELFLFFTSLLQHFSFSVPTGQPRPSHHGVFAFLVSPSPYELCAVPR
Sequence of Tyrosine-protein kinase ABL1 (Homo sapiens) (P00519 whole entry): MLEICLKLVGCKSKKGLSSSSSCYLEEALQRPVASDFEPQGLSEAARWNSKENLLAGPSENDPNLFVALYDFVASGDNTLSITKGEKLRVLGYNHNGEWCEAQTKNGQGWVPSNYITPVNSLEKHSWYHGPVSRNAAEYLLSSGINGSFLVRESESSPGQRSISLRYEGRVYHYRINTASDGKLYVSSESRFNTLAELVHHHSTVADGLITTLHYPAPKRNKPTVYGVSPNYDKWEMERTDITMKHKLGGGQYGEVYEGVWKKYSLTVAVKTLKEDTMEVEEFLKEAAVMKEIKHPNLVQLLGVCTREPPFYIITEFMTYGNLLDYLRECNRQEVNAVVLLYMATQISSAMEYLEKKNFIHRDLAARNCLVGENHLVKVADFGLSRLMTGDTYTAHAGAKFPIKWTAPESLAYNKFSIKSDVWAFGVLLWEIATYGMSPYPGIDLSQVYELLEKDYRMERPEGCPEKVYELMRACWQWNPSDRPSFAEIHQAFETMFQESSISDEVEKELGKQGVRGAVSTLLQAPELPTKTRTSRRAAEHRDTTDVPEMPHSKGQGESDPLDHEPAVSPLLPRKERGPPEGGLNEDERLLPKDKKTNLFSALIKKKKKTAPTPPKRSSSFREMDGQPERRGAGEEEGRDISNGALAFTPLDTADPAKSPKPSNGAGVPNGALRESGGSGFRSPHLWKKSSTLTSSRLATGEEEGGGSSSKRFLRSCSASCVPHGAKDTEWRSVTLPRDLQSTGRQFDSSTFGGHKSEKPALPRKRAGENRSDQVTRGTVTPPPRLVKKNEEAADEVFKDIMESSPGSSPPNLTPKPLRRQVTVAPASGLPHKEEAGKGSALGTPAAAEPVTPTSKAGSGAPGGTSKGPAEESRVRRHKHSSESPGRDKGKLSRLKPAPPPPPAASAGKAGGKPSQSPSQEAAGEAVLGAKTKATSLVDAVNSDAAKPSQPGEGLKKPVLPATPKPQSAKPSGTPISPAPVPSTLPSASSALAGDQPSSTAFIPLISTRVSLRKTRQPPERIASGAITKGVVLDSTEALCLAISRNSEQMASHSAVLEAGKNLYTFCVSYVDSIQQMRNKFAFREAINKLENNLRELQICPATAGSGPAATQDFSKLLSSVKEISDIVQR
Sequence of Bcr/Abl fusion protein (P00519 whole entry, the tested form may be a part): as the sequence (P00519 whole entry) above
Sequence of Bcr/Abl fusion protein (P11274 whole entry, further chain, the tested form may be a part): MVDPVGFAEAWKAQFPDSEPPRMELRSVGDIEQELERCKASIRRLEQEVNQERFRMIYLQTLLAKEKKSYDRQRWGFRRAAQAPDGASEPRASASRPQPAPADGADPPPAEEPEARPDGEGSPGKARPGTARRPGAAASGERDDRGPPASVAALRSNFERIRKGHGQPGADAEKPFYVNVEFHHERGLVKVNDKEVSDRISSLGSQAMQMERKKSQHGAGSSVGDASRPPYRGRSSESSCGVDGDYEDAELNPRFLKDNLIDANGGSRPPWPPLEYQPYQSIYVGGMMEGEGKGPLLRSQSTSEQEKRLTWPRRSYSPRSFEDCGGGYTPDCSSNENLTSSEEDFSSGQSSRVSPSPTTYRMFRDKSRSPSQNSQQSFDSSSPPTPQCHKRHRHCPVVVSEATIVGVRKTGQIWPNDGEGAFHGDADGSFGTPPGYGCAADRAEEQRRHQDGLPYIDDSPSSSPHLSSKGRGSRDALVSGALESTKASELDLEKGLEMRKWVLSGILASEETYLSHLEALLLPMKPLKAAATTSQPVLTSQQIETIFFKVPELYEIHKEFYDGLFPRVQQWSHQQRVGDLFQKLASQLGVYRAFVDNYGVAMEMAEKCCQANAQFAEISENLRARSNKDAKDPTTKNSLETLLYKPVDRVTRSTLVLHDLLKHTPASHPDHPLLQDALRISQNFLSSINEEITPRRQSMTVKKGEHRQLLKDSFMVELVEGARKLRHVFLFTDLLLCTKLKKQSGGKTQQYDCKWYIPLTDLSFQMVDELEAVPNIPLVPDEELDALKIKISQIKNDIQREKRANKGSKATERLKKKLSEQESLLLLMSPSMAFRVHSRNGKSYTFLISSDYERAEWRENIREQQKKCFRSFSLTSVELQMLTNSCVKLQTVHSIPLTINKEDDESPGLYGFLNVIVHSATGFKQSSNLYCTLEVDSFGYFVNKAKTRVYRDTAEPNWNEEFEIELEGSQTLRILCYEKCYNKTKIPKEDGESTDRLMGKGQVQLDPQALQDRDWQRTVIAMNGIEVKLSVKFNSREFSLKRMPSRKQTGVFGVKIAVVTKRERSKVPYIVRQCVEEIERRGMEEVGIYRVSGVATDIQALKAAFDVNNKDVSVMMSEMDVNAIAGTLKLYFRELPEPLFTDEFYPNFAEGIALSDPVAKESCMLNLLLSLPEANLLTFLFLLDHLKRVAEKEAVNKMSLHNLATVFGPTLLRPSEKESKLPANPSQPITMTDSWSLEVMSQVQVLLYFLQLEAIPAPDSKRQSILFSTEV

Compound	IC50 (Bcr/Abl fusion protein)	GI50 (K562 [1])	GI50 [2]	GI50 [3]	inhibition [4]	IC50 [5]	IC50 [6]	IC50 [7]	solubility thermodynamic at 18 h, 500 µM [8]	solubility thermodynamic at 18 h, 500 µM [9]	IC50 (Cytochrome P450 2D6)	TGI (K562 [10])	AUC [11]	inhibition (Mus musculus)	inhibition [12]	inhibition [13]
CCN1CCN(Cc2ccc(NC(=O)CNc3ccc(-c4ccc(NC(=O)C5CC5)nc4)cc3)cc2C(F)(F)F)CC1	0.089 µM	0.051 µM	0.03 µM	0.015 µM	Dose-dependent effect	0.02 µM	0.93 µM	0.672 µM	0.1 µg/mL (≈ 0.172 µM)	128 µg/mL (≈ 220 µM)	> 30 µM	Dose-dependent effect	14300 ng·h/mL	Active	> 99%	> 99%
CN1CCN(Cc2ccc(NC(=O)CNc3ccc(-c4ccc(NC(=O)C5CC5)nc4)cc3F)cc2C(F)(F)F)CC1	0.01 µM	0.012 µM	0.001 µM	0.001 µM	Dose-dependent effect	0.02 µM	0.272 µM	1.28 µM	3.8 µg/mL (≈ 6.5 µM)	183 µg/mL (≈ 313 µM)	> 30 µM	Dose-dependent effect	5130 ng·h/mL	Active	> 99%	> 99%
